target: T1, IgG receptor FcRn large subunit p51 (Homo sapiens, UniProt P55899); assay: Inhibition of human IgG binding to soluble human FcRn by ELISA
Summary of the method: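 Biotinylated soluble human FcRn immobilized on neutravidin plates, incubated with hIgG (3 nM, constant) and peptide at varying concentrations for 2 h at 37 °C. After washing, bound hIgG detected with peroxidase-conjugated hIgG-specific Fab fragments.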

T1 sequence (P55899 whole entry, the tested form may be a part): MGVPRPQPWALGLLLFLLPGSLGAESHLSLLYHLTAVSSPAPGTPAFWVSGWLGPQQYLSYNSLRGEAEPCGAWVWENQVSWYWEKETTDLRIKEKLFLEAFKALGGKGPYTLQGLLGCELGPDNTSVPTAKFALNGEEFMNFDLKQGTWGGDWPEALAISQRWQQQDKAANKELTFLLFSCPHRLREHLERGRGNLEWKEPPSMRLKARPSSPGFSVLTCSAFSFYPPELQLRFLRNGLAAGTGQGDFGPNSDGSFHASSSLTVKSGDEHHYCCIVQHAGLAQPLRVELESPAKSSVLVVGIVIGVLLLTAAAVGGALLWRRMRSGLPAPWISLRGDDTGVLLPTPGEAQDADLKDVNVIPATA

`CC(C)C[C@H](NC(=O)CNC(=O)CNC(=O)[C@H](Cc1ccccc1)NC(=O)[C@H](Cc1cnc[nH]1)NC(=O)CNC(=O)[C@@H](NC(=O)[C@H](CS)NC(=O)[C@H](Cc1ccccc1)NC(=O)[C@@H](N)CCCN=C(N)N)[C@@H](C)O)C(=O)N[C@@H](Cc1ccc(O)cc1)C(=O)N1CCC[C@H]1C(=O)N[C@@H](CS)C(=O)O` and `CC(C)C[C@H](NC(=O)CNC(=O)CNC(=O)[C@H](Cc1ccccc1)NC(=O)[C@H](Cc1cnc[nH]1)NC(=O)CNC(=O)[C@@H](NC(=O)[C@H](CS)NC(=O)[C@@H](N)Cc1ccccc1)[C@@H](C)O)C(=O)N[C@@H](Cc1ccc(O)cc1)C(=O)N1CCC[C@H]1C(=O)N[C@@H](CS)C(=O)N[C@@H](CC(N)=O)C(=O)NCC(=O)N1CCC[C@H]1C(=O)O` are within 1.5-fold of each other in IC50: 87 µM for the first, 67 µM for the second.

For `CC(C)C[C@H](NC(=O)CNC(=O)CNC(=O)[C@H](Cc1ccccc1)NC(=O)[C@H](Cc1cnc[nH]1)NC(=O)CNC(=O)[C@@H](NC(=O)[C@H](CS)NC(=O)[C@H](Cc1ccccc1)NC(=O)[C@H](CCCNC(=N)N)NC(=O)[C@@H](N)CCC(N)=O)[C@@H](C)O)C(=O)N[C@@H](Cc1ccc(O)cc1)C(=O)N1CCC[C@H]1C(=O)N[C@@H](CS)C(=O)N[C@@H](CC(N)=O)C(=O)NCC(=O)N1CCC[C@H]1C(=O)O`, the IC50 was 40 µM.

target: T1, IgG receptor FcRn large subunit p51; assay: Binding affinity to human FcRn at pH 6 by surface plasmon resonance assay
Summary of the method: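 Soluble human FcRn coupled to the dextran surface of a CM5 chip; peptide dilutions flowed over the chip. The equilibrium response at each dilution was plotted against concentration and fitted to a steady-state affinity model to give Kd.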

Going from `CC(=O)Nc1ccc(C[C@H](NC(=O)[C@H](Cc2cnc[nH]2)NC(=O)CNC(=O)[C@@H](NC(=O)[C@@H](NC(=O)[C@H](Cc2ccccc2)NC(=O)[C@H](CCCN=C(N)N)NC(=O)[C@@H](N)CCC(N)=O)C(C)(C)S)[C@@H](C)O)C(=O)NCC(=O)NCC(=O)N[C@@H](CC(C)C)C(=O)N[C@@H](Cc2ccc(O)cc2)C(=O)N2CCC[C@H]2C(=O)N[C@@H](CS)C(=O)N[C@@H](CC(N)=O)C(=O)NCC(=O)N2CCC[C@H]2C(=O)O)cc1` to `Cc1ccc(C[C@H](NC(=O)[C@H](Cc2cnc[nH]2)NC(=O)CNC(=O)[C@@H](NC(=O)[C@@H](NC(=O)[C@H](Cc2ccccc2)NC(=O)[C@H](CCCN=C(N)N)NC(=O)[C@@H](N)CCC(N)=O)C(C)(C)S)[C@@H](C)O)C(=O)NCC(=O)NCC(=O)N[C@@H](CC(C)C)C(=O)N[C@@H](Cc2ccc(O)cc2)C(=O)N2CCC[C@H]2C(=O)N[C@@H](CS)C(=O)N[C@@H](CC(N)=O)C(=O)NCC(=O)N2CCC[C@H]2C(=O)O)cc1`, the Kd falls from 270 µM to 0.2 µM (1400-fold).

Going from `CC(C)C[C@H](NC(=O)CNC(=O)[C@@H](CC(=O)O)NC(=O)[C@H](Cc1ccccc1)NC(=O)[C@H](Cc1cnc[nH]1)NC(=O)CNC(=O)[C@@H](NC(=O)[C@@H](NC(=O)[C@H](Cc1ccccc1)NC(=O)[C@H](CCCN=C(N)N)NC(=O)[C@@H](N)CCC(N)=O)C(C)(C)S)[C@@H](C)O)C(=O)N[C@@H](Cc1ccc(O)cc1)C(=O)N1CCC[C@H]1C(=O)N[C@@H](CS)C(=O)N[C@@H](CC(N)=O)C(=O)NCC(=O)N1CCC[C@H]1C(=O)O` to `CC(C)C[C@H](NC(=O)CNC(=O)CNC(=O)[C@H](Cc1ccccc1)NC(=O)[C@H](Cc1cnc[nH]1)NC(=O)CNC(=O)[C@@H](NC(=O)[C@H](NC(=O)[C@H](Cc1ccccc1)NC(=O)[C@@H](CCCN=C(N)N)NC(=O)[C@@H](N)CCC(N)=O)C(C)(C)S)[C@@H](C)O)C(=O)N[C@@H](Cc1ccc(O)cc1)C(=O)N1CCC[C@H]1C(=O)N[C@H](CS)C(=O)N[C@@H](CC(N)=O)C(=O)NCC(=O)N1CCC[C@H]1C(=O)O`, the Kd falls from 0.58 µM to 0.28 µM (2.1-fold).

Compared with `CC(C)C[C@H](NC(=O)CNC(=O)CNC(=O)[C@H](Cc1ccc([N+](=O)[O-])cc1)NC(=O)[C@H](Cc1cnc[nH]1)NC(=O)CNC(=O)[C@@H](NC(=O)[C@@H](NC(=O)[C@H](Cc1ccccc1)NC(=O)[C@H](CCCN=C(N)N)NC(=O)[C@@H](N)CCC(N)=O)C(C)(C)S)[C@@H](C)O)C(=O)N[C@@H](Cc1ccc(O)cc1)C(=O)N1CCC[C@H]1C(=O)N[C@@H](CS)C(=O)N[C@@H](CC(N)=O)C(=O)NCC(=O)N1CCC[C@H]1C(=O)O`, `CC(C)C[C@H](NC(=O)CNC(=O)CNC(=O)[C@H](Cc1ccc(N)cc1)NC(=O)[C@H](Cc1cnc[nH]1)NC(=O)CNC(=O)[C@@H](NC(=O)[C@@H](NC(=O)[C@H](Cc1ccccc1)NC(=O)[C@H](CCCN=C(N)N)NC(=O)[C@@H](N)CCC(N)=O)C(C)(C)S)[C@@H](C)O)C(=O)N[C@@H](Cc1ccc(O)cc1)C(=O)N1CCC[C@H]1C(=O)N[C@@H](CS)C(=O)N[C@@H](CC(N)=O)C(=O)NCC(=O)N1CCC[C@H]1C(=O)O` is 84-fold lower in Kd: 84 µM for the first, 1 µM for the second.

First: CC(C)C[C@H](NC(=O)CNC(=O)CNC(=O)[C@H](Cc1ccccc1)NC(=O)[C@H](Cc1cnc[nH]1)NC(=O)CNC(=O)[C@@H](NC(=O)[C@@H](NC(=O)[C@H](Cc1ccccc1)NC(=O)[C@H](CCCNC(=N)N)NC(=O)[C@@H](N)CCC(N)=O)C(C)(C)S)[C@@H](C)O)C(=O)N[C@@H](Cc1ccc([N+](=O)[O-])cc1)C(=O)N1CCC[C@H]1C(=O)N[C@@H](CS)C(=O)N[C@@H](CC(N)=O)C(=O)NCC(=O)N1CCC[C@H]1C(=O)O
Second: CC(C)C[C@H](NC(=O)CNC(=O)[C@@H](C)NC(=O)[C@H](Cc1ccccc1)NC(=O)[C@H](Cc1cnc[nH]1)NC(=O)CNC(=O)[C@@H](NC(=O)[C@@H](NC(=O)[C@H](Cc1ccccc1)NC(=O)[C@H](CCCNC(=N)N)NC(=O)[C@@H](N)CCC(N)=O)C(C)(C)S)[C@@H](C)O)C(=O)N[C@@H](Cc1ccc(O)cc1)C(=O)N1CCC[C@H]1C(=O)N[C@@H](CS)C(=O)N[C@@H](CC(N)=O)C(=O)NCC(=O)N1CCC[C@H]1C(=O)O
The Kd of the first is 370-fold higher: 180 µM for the first, 0.49 µM for the second. The second binds more tightly here.

Going from `CC(C)C[C@H](NC(=O)CNC(=O)CNC(=O)[C@H](Cc1ccccc1)NC(=O)[C@H](Cc1cnc[nH]1)NC(=O)CNC(=O)[C@@H](NC(=O)[C@H](CCN)NC(=O)[C@H](Cc1ccccc1)NC(=O)[C@H](CCCN=C(N)N)NC(=O)[C@@H](N)CCC(N)=O)[C@@H](C)O)C(=O)N[C@@H](Cc1ccc(O)cc1)C(=O)N1CCC[C@H]1C(=O)N[C@@H](CC(=O)O)C(=O)N[C@@H](CC(N)=O)C(=O)NCC(=O)N1CCC[C@H]1C(=O)O` to `CC(C)C[C@H](NC(=O)CNC(=O)CNC(=O)[C@H](Cc1ccccc1)NC(=O)[C@H](Cc1cnc[nH]1)NC(=O)CNC(=O)[C@H](NC(=O)[C@H](NC(=O)[C@H](Cc1ccccc1)NC(=O)[C@H](CCCN=C(N)N)NC(=O)[C@@H](N)CCC(N)=O)C(C)(C)S)[C@@H](C)O)C(=O)N[C@@H](Cc1ccc(O)cc1)C(=O)N1CCC[C@H]1C(=O)N[C@H](CS)C(=O)N[C@@H](CC(N)=O)C(=O)NCC(=O)N1CCC[C@H]1C(=O)O`, the Kd rises from 8.4 µM to greater than 250 µM. The first binds more tightly here.

Going from `CC(C)C[C@H](NC(=O)[C@H]1CSC2C[C@@H](NC(=O)[C@H](Cc3ccccc3)NC(=O)[C@H](Cc3cnc[nH]3)NC(=O)CNC(=O)[C@@H](NC(=O)[C@H](NC(=O)[C@H](Cc3ccccc3)NC(=O)[C@@H](N)CCCNC(=N)N)C(C)(C)S)[C@@H](C)O)C(=O)N21)C(=O)N[C@@H](Cc1ccc(O)cc1)C(=O)N1CCC[C@H]1C(=O)N[C@@H](CS)C(=O)O` (stereo partly drawn) to `CC(C)C[C@H](NC(=O)CNC(=O)CNC(=O)[C@H](Cc1ccccc1)NC(=O)[C@H](Cc1cnc[nH]1)NC(=O)CNC(=O)[C@@H](NC(=O)[C@H](CS)NC(=O)[C@H](Cc1ccccc1)NC(=O)[C@@H](N)CCCN=C(N)N)[C@@H](C)O)C(=O)N[C@@H](Cc1ccc(O)cc1)C(=O)N1CCC[C@H]1C(=O)N[C@@H](CS)C(=O)O`, the Kd rises from 0.99 µM to 10 µM (10-fold). The first binds more tightly here.

Compared with `CC(C)C[C@H](NC(=O)CNC(=O)CNC(=O)[C@H](Cc1ccccc1)NC(=O)[C@H](Cc1cnc[nH]1)NC(=O)CNC(=O)[C@@H](NC(=O)[C@H](CS)NC(=O)[C@H](Cc1ccccc1)NC(=O)[C@H](CCCNC(=N)N)NC(=O)[C@@H](N)CCC(N)=O)[C@@H](C)O)C(=O)N[C@@H](Cc1ccc(O)cc1)C(=O)N1CCC[C@H]1C(=O)N[C@@H](CS)C(=O)N[C@@H](CC(N)=O)C(=O)NCC(=O)N1CCC[C@H]1C(=O)O`, `CC(C)C[C@H](NC(=O)[C@@H](Cc1ccccc1)NC(=O)CNC(=O)[C@H](Cc1ccccc1)NC(=O)[C@H](Cc1cnc[nH]1)NC(=O)CNC(=O)[C@@H](NC(=O)[C@@H](NC(=O)[C@H](Cc1ccccc1)NC(=O)[C@H](CCCNC(=N)N)NC(=O)[C@@H](N)CCC(N)=O)C(C)(C)S)[C@@H](C)O)C(=O)N[C@@H](Cc1ccc(O)cc1)C(=O)N1CCC[C@H]1C(=O)N[C@@H](CS)C(=O)N[C@@H](CC(N)=O)C(=O)NCC(=O)N1CCC[C@H]1C(=O)O` is 3-fold lower in Kd: 5.1 µM for the first, 1.7 µM for the second. The second binds more tightly here.

Going from `CC(C)C[C@H](NC(=O)CNC(=O)CNC(=O)[C@H](Cc1c(F)c(F)c(F)c(F)c1F)NC(=O)[C@H](Cc1cnc[nH]1)NC(=O)CNC(=O)[C@@H](NC(=O)[C@@H](NC(=O)[C@H](Cc1ccccc1)NC(=O)[C@H](CCCN=C(N)N)NC(=O)[C@@H](N)CCC(N)=O)C(C)(C)S)[C@@H](C)O)C(=O)N[C@@H](Cc1ccc(O)cc1)C(=O)N1CCC[C@H]1C(=O)N[C@@H](CS)C(=O)N[C@@H](CC(N)=O)C(=O)NCC(=O)N1CCC[C@H]1C(=O)O` to `CC(C)C[C@H](NC(=O)[C@@H](Cc1cnc[nH]1)NC(=O)CNC(=O)[C@H](Cc1ccccc1)NC(=O)[C@H](Cc1cnc[nH]1)NC(=O)CNC(=O)[C@@H](NC(=O)[C@@H](NC(=O)[C@H](Cc1ccccc1)NC(=O)[C@H](CCCN=C(N)N)NC(=O)[C@@H](N)CCC(N)=O)C(C)(C)S)[C@@H](C)O)C(=O)N[C@@H](Cc1ccc(O)cc1)C(=O)N1CCC[C@H]1C(=O)N[C@@H](CS)C(=O)N[C@@H](CC(N)=O)C(=O)NCC(=O)N1CCC[C@H]1C(=O)O`, the Kd falls from 70 µM to 2 µM (35-fold). The second binds more tightly here.

Compared with `CC(C)C[C@H](NC(=O)[C@@H](Cc1ccc(O)cc1)NC(=O)CNC(=O)[C@H](Cc1ccccc1)NC(=O)[C@H](Cc1cnc[nH]1)NC(=O)CNC(=O)[C@@H](NC(=O)[C@@H](NC(=O)[C@H](Cc1ccccc1)NC(=O)[C@H](CCCN=C(N)N)NC(=O)[C@@H](N)CCC(N)=O)C(C)(C)S)[C@@H](C)O)C(=O)N[C@@H](Cc1ccc(O)cc1)C(=O)N1CCC[C@H]1C(=O)N[C@@H](CS)C(=O)N[C@@H](CC(N)=O)C(=O)NCC(=O)N1CCC[C@H]1C(=O)O`, `CC(C)C[C@H](NC(=O)[C@@H]1CCCN1C(=O)[C@@H](Cc1ccccc1)NC(=O)[C@H](Cc1ccccc1)NC(=O)[C@H](Cc1cnc[nH]1)NC(=O)CNC(=O)[C@@H](NC(=O)[C@@H](NC(=O)[C@H](Cc1ccccc1)NC(=O)[C@H](CCCNC(=N)N)NC(=O)[C@@H](N)CCC(N)=O)C(C)(C)S)[C@@H](C)O)C(=O)N[C@@H](Cc1ccc(O)cc1)C(=O)N1CCC[C@H]1C(=O)N[C@@H](CS)C(=O)N[C@@H](CC(N)=O)C(=O)NCC(=O)N1CCC[C@H]1C(=O)O` is 2.5-fold higher in Kd: 1.5 µM for the first, 3.8 µM for the second.

Compared with `CC(C)C[C@H](NC(=O)CN(C)C(=O)[C@@H](C)NC(=O)[C@H](Cc1ccccc1)NC(=O)[C@H](Cc1cnc[nH]1)NC(=O)CNC(=O)[C@@H](NC(=O)[C@@H](NC(=O)[C@H](Cc1ccccc1)NC(=O)[C@H](CCCNC(=N)N)NC(=O)[C@@H](N)CCC(N)=O)C(C)(C)S)[C@@H](C)O)C(=O)N[C@@H](Cc1ccc(O)cc1)C(=O)N1CCC[C@H]1C(=O)N[C@@H](CS)C(=O)N[C@@H](CC(N)=O)C(=O)NCC(=O)N1CCC[C@H]1C(=O)O`, `CC(C)C[C@H](NC(=O)CNC(=O)CNC(=O)[C@H](Cc1ccccc1)NC(=O)[C@H](Cc1cnc[nH]1)NC(=O)CNC(=O)[C@@H](NC(=O)[C@H](CS)NC(=O)[C@@H](N)Cc1ccccc1)[C@@H](C)O)C(=O)N[C@@H](Cc1ccc(O)cc1)C(=O)N1CCC[C@H]1C(=O)N[C@@H](CS)C(=O)N[C@@H](CC(N)=O)C(=O)NCC(=O)N1CCC[C@H]1C(=O)O` is 58-fold higher in Kd: 0.19 µM for the first, 11 µM for the second. The first binds more tightly here.

Source: ChEMBL document CHEMBL1150419, “Structure-activity relationships of a peptide inhibitor of the human FcRn:human IgG interaction” (Bioorg Med Chem, 2008)
